Laboratory results reported in ChEMBL document CHEMBL2176935, “Discovery and lead optimization of a novel series of CC chemokine receptor 1 (CCR1)-selective piperidine antagonists via parallel synthesis” (J Med Chem, 2012).
Converted amounts (≈) assume the structure as drawn.

Columns and labels:
[1] = Oral bioavailability life in mouse at 5.2 mg/kg; assay type: ADME, organism-based; settings: in vivo
[2] = Half life in mouse at 5.2 mg/kg, po; assay type: ADME, organism-based; parameters: dose 5.2 mg/kg, route oral; settings: in vivo
[3] = AUC in mouse at 5.2 mg/kg, po; assay type: ADME, organism-based; parameters: dose 5.2 mg/kg, route oral; settings: plasma
[4] = Cmax in mouse at 5.2 mg/kg, po; assay type: ADME, organism-based; parameters: dose 5.2 mg/kg, route oral; settings: in vivo
[5] = Half life in mouse at 2.5 mg/kg, iv; assay type: ADME, organism-based; parameters: dose 2.5 mg/kg, route intravenous; settings: in vivo
[6] = AUC in mouse at 2.5 mg/kg, iv; assay type: ADME, organism-based; parameters: dose 2.5 mg/kg, route intravenous; settings: plasma
[7] = Volume of distribution at steady state in mouse at 2.5 mg/kg, iv; assay type: ADME, organism-based; parameters: dose 2.5 mg/kg, route intravenous; settings: in vivo, read-out: Vdss
[8] = Clearance in mouse at 2.5 mg/kg, iv; assay type: ADME, organism-based; parameters: dose 2.5 mg/kg, route intravenous; settings: in vivo
[9] = Thermodynamic solubility in pH 6.5 potassium phosphate buffer by HPLC method; assay type: physicochemical; settings: read-out: Therm_solubility
Method in brief: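 Thermodynamic equilibrium solubility. Compound standard dissolved in methanol, with DMSO added if needed, and mixed 1:1 with 50 mM potassium phosphate pH 6.5. Vortexed, sonicated 30 s, shaken 15−24 h at room temperature, centrifuged. Quantified by HPLC-UV at 210 or 254 nm against a calibration curve.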

[10] = target: Voltage-gated inwardly rectifying potassium channel KCNH2 (Homo sapiens, UniProt Q12809); assay: Inhibition of human ERG expressed in HEK293 cells assessed as reduction in peak tail current by whole cell patch clamp assay; assay type: cell-based
Sequence of Voltage-gated inwardly rectifying potassium channel KCNH2 (Q12809 whole entry): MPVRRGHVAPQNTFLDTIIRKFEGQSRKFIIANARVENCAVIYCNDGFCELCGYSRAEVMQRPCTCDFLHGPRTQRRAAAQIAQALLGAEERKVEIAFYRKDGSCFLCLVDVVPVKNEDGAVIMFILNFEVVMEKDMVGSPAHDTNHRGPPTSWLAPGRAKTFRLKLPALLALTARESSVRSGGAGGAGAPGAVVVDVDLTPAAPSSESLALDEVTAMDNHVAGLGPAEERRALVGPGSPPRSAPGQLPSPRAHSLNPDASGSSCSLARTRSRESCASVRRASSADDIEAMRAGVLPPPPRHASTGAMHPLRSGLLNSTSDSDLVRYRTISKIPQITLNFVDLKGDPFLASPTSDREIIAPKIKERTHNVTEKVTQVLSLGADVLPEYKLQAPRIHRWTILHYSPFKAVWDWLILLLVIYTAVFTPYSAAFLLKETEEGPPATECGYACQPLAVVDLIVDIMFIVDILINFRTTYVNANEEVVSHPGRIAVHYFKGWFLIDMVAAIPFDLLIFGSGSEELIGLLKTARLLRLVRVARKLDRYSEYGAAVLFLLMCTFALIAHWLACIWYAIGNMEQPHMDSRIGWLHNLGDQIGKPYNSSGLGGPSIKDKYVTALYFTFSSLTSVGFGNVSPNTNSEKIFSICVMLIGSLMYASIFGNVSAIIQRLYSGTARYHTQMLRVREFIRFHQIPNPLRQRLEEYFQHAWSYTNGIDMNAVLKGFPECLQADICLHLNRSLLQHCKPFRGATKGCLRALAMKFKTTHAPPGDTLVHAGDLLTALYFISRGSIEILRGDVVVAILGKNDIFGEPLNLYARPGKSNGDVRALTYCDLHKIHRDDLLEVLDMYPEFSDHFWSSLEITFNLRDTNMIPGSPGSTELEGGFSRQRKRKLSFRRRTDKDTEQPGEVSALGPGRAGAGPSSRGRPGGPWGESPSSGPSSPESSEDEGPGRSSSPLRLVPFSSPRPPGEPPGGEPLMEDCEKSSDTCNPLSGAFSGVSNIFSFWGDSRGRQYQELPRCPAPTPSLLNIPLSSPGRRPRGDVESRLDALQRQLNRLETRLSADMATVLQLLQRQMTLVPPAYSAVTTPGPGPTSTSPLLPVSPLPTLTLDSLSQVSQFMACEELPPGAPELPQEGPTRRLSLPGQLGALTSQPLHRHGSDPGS
Method in brief: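 Whole-cell patch clamp on HEK-293 cells stably expressing the hERG α subunit. Inhibition measured on peak tail current. Aqueous buffer at pH 7.4, room temperature, no protein present.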

[11] = target: Cytochrome P450 2D6 (Homo sapiens, UniProt P10635); assay: Inhibition of recombinant CYP2D6 expressed in baculovirus-infected insect cells using fluorogeinc substrate; assay type: ADME
Sequence of Cytochrome P450 2D6 (P10635 whole entry): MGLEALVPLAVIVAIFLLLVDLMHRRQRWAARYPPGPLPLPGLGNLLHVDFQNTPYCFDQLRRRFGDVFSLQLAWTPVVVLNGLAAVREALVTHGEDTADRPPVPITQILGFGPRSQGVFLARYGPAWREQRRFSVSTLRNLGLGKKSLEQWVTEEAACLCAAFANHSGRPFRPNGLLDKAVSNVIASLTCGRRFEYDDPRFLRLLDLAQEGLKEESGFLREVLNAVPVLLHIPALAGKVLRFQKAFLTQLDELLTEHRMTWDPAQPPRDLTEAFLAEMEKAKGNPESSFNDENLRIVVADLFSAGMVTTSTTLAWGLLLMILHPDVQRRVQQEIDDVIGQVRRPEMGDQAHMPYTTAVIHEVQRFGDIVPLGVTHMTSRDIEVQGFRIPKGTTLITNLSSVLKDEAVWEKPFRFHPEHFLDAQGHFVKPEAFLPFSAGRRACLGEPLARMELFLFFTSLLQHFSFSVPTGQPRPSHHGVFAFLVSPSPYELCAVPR
Method in brief: (§1)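 Recombinant CYP Supersomes premixed with fluorogenic substrate in potassium phosphate buffer and prewarmed 30 min at 37 °C with test substance. Reaction started with NADPH-regenerating system, incubated at 37 °C, then quenched with 80% acetonitrile/20% 0.5 M TRIS-base.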

[12] = target: Cytochrome P450 2C19 (Homo sapiens, UniProt P33261); assay: Inhibition of recombinant CYP2C19 expressed in baculovirus-infected insect cells using fluorogeinc substrate; assay type: ADME; method in brief: as §1
Sequence of Cytochrome P450 2C19 (P33261 whole entry): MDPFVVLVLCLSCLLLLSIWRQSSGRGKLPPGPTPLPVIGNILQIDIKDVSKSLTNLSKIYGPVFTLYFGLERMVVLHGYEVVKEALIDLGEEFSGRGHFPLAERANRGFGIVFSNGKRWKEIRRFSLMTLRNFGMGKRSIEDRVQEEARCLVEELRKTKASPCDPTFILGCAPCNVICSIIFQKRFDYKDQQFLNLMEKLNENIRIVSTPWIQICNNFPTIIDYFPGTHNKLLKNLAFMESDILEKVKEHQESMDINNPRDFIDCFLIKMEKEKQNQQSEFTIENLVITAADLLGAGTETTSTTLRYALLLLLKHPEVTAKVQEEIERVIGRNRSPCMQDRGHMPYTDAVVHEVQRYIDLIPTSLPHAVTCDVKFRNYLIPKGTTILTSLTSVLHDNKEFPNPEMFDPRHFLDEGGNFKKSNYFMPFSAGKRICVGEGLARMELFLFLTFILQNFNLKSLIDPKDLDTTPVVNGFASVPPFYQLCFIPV

[13] = target: Cytochrome P450 2C9 (Homo sapiens, UniProt P11712); assay: Inhibition of recombinant CYP2C9 expressed in baculovirus-infected insect cells using fluorogeinc substrate; assay type: ADME; method in brief: as §1
Sequence of Cytochrome P450 2C9 (P11712 whole entry): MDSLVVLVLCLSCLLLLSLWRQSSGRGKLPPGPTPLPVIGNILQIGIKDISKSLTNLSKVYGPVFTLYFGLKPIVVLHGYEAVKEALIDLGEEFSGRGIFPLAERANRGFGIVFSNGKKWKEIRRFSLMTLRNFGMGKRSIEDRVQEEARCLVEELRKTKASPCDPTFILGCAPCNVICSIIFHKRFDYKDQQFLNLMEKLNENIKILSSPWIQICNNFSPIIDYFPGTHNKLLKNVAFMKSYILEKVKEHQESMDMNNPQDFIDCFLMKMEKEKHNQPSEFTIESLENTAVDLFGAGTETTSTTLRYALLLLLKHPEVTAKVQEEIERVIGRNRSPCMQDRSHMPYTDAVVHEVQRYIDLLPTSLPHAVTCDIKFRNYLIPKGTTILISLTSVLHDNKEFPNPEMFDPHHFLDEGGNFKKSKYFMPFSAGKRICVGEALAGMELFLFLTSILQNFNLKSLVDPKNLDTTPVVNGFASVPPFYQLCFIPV

[14] = target: Cytochrome P450 3A4 (Homo sapiens, UniProt P08684); assay: Inhibition of recombinant CYP3A4 expressed in baculovirus-infected insect cells using fluorogeinc substrate; assay type: ADME; method in brief: as §1
Sequence of Cytochrome P450 3A4 (P08684 whole entry): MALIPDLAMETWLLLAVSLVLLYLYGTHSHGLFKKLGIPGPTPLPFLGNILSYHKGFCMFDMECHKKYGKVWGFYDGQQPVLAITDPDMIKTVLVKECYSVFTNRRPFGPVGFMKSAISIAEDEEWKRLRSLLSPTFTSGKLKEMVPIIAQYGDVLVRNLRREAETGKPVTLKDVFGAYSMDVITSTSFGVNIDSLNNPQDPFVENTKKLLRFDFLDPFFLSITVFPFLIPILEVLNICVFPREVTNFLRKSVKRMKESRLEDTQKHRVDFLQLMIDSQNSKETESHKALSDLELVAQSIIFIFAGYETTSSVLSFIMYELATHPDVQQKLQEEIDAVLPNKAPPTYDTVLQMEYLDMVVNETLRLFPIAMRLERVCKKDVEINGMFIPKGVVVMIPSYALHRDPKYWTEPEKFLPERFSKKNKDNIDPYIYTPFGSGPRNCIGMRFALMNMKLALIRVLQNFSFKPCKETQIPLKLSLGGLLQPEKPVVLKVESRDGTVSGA

[15] = target: T1, C-C chemokine receptor type 1 (Rattus norvegicus, UniProt A6I4C9); assay: Displacement of [125I]MIP-1alpha from CCR1 in rat thioglycolate-elicited peritoneal cells incubated for 60 mins
T1 sequence (A6I4C9 whole entry): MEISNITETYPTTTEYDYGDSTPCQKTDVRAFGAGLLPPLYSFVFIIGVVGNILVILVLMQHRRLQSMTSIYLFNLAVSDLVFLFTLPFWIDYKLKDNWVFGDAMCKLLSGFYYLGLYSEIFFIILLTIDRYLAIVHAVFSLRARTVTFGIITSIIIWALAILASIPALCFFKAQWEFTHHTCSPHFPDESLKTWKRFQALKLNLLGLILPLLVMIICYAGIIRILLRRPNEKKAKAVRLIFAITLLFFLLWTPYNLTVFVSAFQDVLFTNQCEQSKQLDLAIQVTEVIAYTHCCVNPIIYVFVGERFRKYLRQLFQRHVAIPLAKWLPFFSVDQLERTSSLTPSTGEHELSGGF
Method in brief: (§2)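 Cross-species binding using human 125I-MIP-1α at 0.08 nM final. Nonspecific binding measured with excess unlabeled ligand. Incubated 60 min at room temperature, washed, air-dried, filters gamma-counted. Cells were the mouse WEHI 274.1 line, rat thioglycollate-elicited peritoneal cells, and rabbit peripheral blood mononuclear cells.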

[16] = target: T2, Chemokine receptor (Oryctolagus cuniculus, UniProt Q9MYJ9); assay: Displacement of [125I]MIP-1alpha from CCR1 in rabbit PBMCs incubated for 60 mins; method in brief: as §2
T2 sequence (Q9MYJ9 whole entry): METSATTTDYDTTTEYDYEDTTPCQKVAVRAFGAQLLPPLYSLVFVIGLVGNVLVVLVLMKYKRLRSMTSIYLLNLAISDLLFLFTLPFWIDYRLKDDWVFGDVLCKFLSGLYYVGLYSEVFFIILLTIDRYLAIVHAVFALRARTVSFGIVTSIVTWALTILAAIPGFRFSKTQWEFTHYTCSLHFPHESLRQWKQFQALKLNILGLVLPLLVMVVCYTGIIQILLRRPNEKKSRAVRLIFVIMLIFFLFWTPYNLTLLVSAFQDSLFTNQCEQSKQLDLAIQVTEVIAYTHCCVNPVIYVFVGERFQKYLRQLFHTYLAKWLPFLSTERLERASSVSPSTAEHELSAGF

[17] = target: T3, C-C chemokine receptor type 1 (Mus musculus, UniProt P51675); assay: Displacement of [125I]MIP-1alpha from CCR1 in mouse WEHI 274.1 cells incubated for 60 mins; assay type: cell-based; method in brief: as §2
T3 sequence (P51675 whole entry): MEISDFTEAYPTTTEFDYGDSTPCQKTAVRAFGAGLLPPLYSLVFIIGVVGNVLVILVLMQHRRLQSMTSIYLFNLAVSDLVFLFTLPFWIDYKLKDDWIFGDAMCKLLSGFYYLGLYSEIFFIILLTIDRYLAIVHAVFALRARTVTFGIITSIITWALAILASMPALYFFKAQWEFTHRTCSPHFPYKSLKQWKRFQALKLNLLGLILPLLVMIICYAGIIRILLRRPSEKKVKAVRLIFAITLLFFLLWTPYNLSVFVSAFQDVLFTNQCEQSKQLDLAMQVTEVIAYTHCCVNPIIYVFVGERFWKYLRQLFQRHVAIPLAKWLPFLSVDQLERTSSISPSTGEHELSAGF

[18] = test system: Liver microsomes; assay: Stability in rat liver microsomes assessed as compound remaining; assay type: ADME, Microsome
[19] = test system: Liver microsomes; assay: Stability in human liver microsomes assessed as compound remaining; assay type: ADME, Microsome
[20] = test system: Liver; assay: Stability in mouse liver microsomes assessed as compound remaining; assay type: ADME, Microsome
[21] = target: C-C chemokine receptor type 5 (Homo sapiens, UniProt P51681); assay: Displacement of [125I]MIP-1beta from human CCR5 expressed in HT1080 cells by scintillation counting; assay type: cell-based, HT-1080
Sequence of C-C chemokine receptor type 5 (P51681 whole entry): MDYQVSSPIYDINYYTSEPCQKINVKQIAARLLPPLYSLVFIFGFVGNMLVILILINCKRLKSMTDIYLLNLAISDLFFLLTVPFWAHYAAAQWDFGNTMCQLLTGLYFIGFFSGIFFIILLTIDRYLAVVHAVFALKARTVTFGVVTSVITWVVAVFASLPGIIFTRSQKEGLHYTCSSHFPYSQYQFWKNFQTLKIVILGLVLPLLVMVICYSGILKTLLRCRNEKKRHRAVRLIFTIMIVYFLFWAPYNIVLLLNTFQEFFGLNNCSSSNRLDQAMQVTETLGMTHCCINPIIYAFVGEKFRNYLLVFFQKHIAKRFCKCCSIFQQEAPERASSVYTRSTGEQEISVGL
Method in brief: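 SPA using membranes from HT1080 cells stably expressing RAGE-activated human CCR5, 10 μg protein per well, with PVT-WGA-PS beads. Compound 11-point 3-fold dilutions, 40 μM to 0.7 nM final. 125I-MIP-1β at 0.1 nM final. Incubated 4 h at room temperature, read on TopCount.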

[22] = target: C-C chemokine receptor type 3 (Homo sapiens, UniProt P51677); assay: Displacement of [125I]eotaxin from human CCR3 expressed in CHO CCR3/2 chimeric cells by scintillation counting; assay type: cell-based
Sequence of C-C chemokine receptor type 3 (P51677 whole entry, looked up): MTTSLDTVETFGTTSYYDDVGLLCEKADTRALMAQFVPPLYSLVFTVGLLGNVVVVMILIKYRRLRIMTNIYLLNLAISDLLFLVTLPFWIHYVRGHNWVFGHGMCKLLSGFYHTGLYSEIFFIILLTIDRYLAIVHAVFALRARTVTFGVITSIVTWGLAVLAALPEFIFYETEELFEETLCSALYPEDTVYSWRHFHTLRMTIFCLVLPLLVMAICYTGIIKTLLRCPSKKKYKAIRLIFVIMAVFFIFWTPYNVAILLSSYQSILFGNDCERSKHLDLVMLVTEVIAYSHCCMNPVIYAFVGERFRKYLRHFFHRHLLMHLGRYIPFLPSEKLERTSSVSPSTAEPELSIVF
Method in brief: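 Compound 11-point 3-fold dilutions, 40 μM to 0.7 nM final. 125I-Eotaxin at 0.2 nM final. Incubated 3 h at room temperature; nonspecific binding set with 100 nM eotaxin. Duplicates.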

[23] = target: C-C chemokine receptor type 2 (Homo sapiens, UniProt P41597); assay: Displacement of [125I]MCP1 from CCR2 in human THP1 cells; assay type: cell-based, THP-1
Sequence of C-C chemokine receptor type 2 (P41597 whole entry): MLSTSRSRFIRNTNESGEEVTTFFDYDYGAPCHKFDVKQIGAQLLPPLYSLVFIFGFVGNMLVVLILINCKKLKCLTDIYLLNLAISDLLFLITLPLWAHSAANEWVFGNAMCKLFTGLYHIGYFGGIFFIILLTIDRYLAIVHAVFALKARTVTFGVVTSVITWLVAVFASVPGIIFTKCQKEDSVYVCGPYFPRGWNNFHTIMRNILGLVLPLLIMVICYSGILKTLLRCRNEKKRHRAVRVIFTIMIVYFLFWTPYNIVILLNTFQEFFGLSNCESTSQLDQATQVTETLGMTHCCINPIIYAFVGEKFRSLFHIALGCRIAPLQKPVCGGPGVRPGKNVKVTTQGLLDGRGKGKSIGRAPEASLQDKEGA

[24] = target: T4, C-C chemokine receptor type 1 (Homo sapiens, UniProt P32246); assay: Antagonist activity at CCR1 in human THP1 cells assessed as inhibition of CK-8beta-induced calcium flux by FLIPR; assay type: functional, cell-based, THP-1
T4 sequence (P32246 whole entry): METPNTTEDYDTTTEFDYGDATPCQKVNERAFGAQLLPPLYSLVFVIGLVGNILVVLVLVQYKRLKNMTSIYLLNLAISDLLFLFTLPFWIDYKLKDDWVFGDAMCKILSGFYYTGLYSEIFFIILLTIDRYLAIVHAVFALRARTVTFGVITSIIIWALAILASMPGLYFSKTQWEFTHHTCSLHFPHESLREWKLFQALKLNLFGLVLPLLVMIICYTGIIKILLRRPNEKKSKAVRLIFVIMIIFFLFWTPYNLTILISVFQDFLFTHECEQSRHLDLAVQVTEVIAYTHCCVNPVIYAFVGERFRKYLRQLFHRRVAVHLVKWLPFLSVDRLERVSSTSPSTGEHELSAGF

[25] = target: T4, C-C chemokine receptor type 1; assay: Antagonist activity at CCR1 in human THP1 cells assessed as inhibition of MIP-1alpha-induced calcium flux by FLIPR; assay type: functional, cell-based, THP-1
Method in brief: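 THP-1 cells loaded with fluo-3 AM and resuspended in assay buffer containing probenecid. Calcium flux was followed on FLIPR after adding MIP-1α at 20 nM. Compound effect was taken as the change in base-to-peak excursion relative to control. Run in duplicate.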

[26] = target: T4, C-C chemokine receptor type 1; assay: Displacement of [125I]MIP-1alpha from CCR1 in human THP1 cells; assay type: cell-based, THP-1
Method in brief: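 THP-1 cells, 1 × 105, mixed with WGA PS SPA beads in RPMI 1640 (no phenol red) with 50 mM HEPES, 5 mM MgCl2, 1 mM CaCl2, 0.1% BSA. Compound in 3-fold dilutions, 8 μM to 140 pM final. [125I]-MIP-1α at 0.1 nM final. Incubated 12 h at room temperature, imaged by LEADseeker. Duplicates; IC50 from four-parameter logistic fit after nonspecific correction.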

SMILES: CC(C)[C@@H](NC(=O)c1ccccc1)C(=O)N1CCC(c2ccc(Cl)cc2)CC1
- bioavailability [1]: 52%
- half-life [2]: 5.2 h
- AUC [3]: 6.6 µM·h
- Cmax [4]: 3.1 µM
- half-life [5]: 6.9 h
- AUC [6]: 5.9 µM·h
- Vd [7]: 4.8 L/kg
- clearance [8]: 12.5 mL/min/kg
- solubility thermodynamic [9]: 1 µg/mL (≈ 2.51 µM)
- IC50 [10]: 7 µM
- IC50 [11]: > 40 µM
- IC50 [12]: > 40 µM
- IC50 [13]: > 40 µM
- IC50 [14]: > 40 µM
- IC50 [15]: > 30 µM
- IC50 [16]: 0.55 µM
- IC50 [17]: > 25 µM
- Stability [18]: 83%
- Stability [19]: 100%
- Stability [20]: 73%
- IC50 [21]: > 20 µM
- IC50 [22]: > 30 µM
- IC50 [23]: > 20 µM
- IC50 [24]: 0.085 µM
- IC50 [25]: 0.015 µM
- IC50 [26]: 0.028 µM
